Compounds with a hit are over-represented: about 1.9% of the library has one in this group of screens.
PLCg1 inh: inhibitors of human phospholipase C gamma1; purified PLC-gamma1, fluorogenic substrate, fluorescence; inhibition, % at 12.2 µM; 370,000 tested, 0.84% active; AID 720700; in the data active = inhibition above about 9.5%
Target sequence (P19174 whole entry, looked up): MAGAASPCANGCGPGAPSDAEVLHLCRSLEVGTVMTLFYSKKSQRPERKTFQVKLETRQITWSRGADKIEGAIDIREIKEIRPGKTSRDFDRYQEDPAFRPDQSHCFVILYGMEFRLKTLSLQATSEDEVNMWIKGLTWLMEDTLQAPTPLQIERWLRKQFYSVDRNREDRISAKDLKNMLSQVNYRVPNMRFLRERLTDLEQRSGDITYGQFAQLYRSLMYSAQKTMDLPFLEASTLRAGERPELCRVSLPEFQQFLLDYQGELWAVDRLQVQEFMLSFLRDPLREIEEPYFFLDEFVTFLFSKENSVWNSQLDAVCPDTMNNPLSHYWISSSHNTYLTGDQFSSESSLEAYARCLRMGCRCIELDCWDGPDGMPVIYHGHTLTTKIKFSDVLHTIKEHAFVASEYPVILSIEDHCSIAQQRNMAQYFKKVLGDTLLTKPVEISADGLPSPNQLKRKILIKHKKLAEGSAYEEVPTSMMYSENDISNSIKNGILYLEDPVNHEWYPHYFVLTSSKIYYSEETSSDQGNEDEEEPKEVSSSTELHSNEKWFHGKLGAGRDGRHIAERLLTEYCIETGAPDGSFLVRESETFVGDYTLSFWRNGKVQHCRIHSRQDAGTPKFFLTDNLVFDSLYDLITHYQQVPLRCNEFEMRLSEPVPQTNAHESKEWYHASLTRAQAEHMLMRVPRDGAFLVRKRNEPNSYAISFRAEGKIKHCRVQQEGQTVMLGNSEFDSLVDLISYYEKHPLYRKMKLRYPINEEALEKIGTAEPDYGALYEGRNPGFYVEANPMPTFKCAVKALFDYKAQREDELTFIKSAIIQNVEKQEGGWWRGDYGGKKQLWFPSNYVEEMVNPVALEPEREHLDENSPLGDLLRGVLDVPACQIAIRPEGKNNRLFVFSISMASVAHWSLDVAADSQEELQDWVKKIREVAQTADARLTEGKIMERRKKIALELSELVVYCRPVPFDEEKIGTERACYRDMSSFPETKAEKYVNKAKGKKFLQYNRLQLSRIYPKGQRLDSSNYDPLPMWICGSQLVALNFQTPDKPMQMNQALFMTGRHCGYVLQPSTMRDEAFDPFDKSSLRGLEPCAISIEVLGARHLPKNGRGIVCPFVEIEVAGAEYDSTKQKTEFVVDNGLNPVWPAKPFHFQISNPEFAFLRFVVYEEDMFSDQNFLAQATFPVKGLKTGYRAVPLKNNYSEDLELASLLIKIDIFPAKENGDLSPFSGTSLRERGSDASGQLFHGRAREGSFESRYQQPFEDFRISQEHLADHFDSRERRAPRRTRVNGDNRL
PLCb3 inh: inhibitors of human phospholipase C beta3; Q01970; Purified PLC-beta3, fluorogenic substrate, fluorescence; inhibition, % at 12.2 µM; 370,000 tested, 0.18% active; AID 720704; in the data active = inhibition above about 11%
ARFGAP1 inhibitor: inhibits rat ARF GTPase activating protein 1. AID 651572. 360,000 tested, 0.26% active. Arfgap1-stimulated ARF1 GTP hydrolysis, GDP FP detection. inhibition, % at 16.5 µM. Q62848;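 active = inhibition above a per-plate limit, mean inhibition of low control wells plus 3 SD, cut at about 25% in these data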
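Material: rat Arfgap1 GAP domain (His6, aa 1-136), purified enzyme. Also added: human ARF1(Δ1-17)-GTP substrate. Compound dosing: 16.5 µM single point, 1.26% DMSO. Timing: enzyme reaction 120 min at 25 °C after 20 min preincubation. Signal: GDP detection by fluorescence polarization. Read-out basis: percent inhibition of GAP-stimulated GDP formation, scaled between DMSO and no-Arfgap1 medians.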
sPLA2-III inh: Inhibits HGIII-sPLA2 liposome hydrolysis, primary screen; Q9NZ20; QFRET BODIPY PC-A2 liposome hydrolysis, fluorescence; inhibition, % at 12.2 µM; 370,000 tested, 0.56% active; AID 743126;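 active = inhibition above mean plus 3 SD of compounds lying within the high and low control bounds, cut at about 19% in these data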
ASAP1 GAP inh: blocks human ASAP1-stimulated Arf1 GTP hydrolysis | GDP FP detection | inhibition, % at 16.5 µM | 360,000 tested, 0.19% active; in the data active = inhibition above about 25%
A number is an active result; - = inactive; . = not tested or not shown; ! = a repeat was not active.

SMILES	PLCg1 inh	PLCb3 inh	ARFGAP1 inhibitor	sPLA2-III inh	ASAP1 GAP inh
O=C(c1ccc(F)cc1)c1cccc(C(=O)c2ccc(F)cc2)n1	-	10.6	-	-	-
CCOC(=O)c1ccc(NS(=O)(=O)c2ccc3[nH]c(=O)[nH]c3c2)cc1	10.1	-	-	-	-
c1ccc(C[C@H]2CN=C(Nc3ccccc3)N2CCC2CCCC2)cc1	10.2	-	-	-	-
O=C(NCCOC(=O)c1ccccc1C(=O)OCCNC(=O)c1cccnc1)c1cccnc1	-	12.1	-	-	-
FC(F)(F)COc1nc(N2CCOCC2)nc(N(c2ccccc2)c2ccccc2)n1	13.2	-	-	-	-
CN1C2CCC1CC(NC(=O)c1ccc(Cl)cc1)C2 (stereo not given)	-	-	-	-	-
CCCCN1CN2Cc3cc(OC)ccc3C2CS1(=O)=O (stereo not given)	-	-	.	-	.
COc1ccccc1C(=O)OCC(=O)c1cccc([N+](=O)[O-])c1	-	-	-	-	-
CN(C)c1ccc(/C=N\NC(=O)c2cccc(S(=O)(=O)N(C)C)c2)cc1	-	-	.	-	.
Cc1ccc(-n2c(SCC(=O)c3ccc(F)cc3)nnc2-c2cccnc2)cc1	-	-	.	-	.
Cc1ccc2c(c1)NCC(C(=O)NCc1ccccc1)O2 (stereo not given)	-	-	-	-	-
O=[N+]([O-])c1cccc(-c2ccc(C(=S)N3CCOCC3)o2)c1	-	-	-	-	-
O=C(Nc1cccc(NC(=O)c2c(F)cccc2F)n1)c1c(F)cccc1F	-	-	24.8	-	-
CCC(C)(C)NC(=O)c1ccc(Sc2nncn2C)c([N+](=O)[O-])c1	-	-	-	-	-
Cc1ccc(S(=O)(=O)N2CCN(C(=O)COC(=O)COc3ccc(Cl)cc3)CC2)c(C)c1	13.4	-	-	-	-
O=C(N/N=C/c1ccc(O)cc1)c1cc(-c2ccc3c(c2)OCO3)n[nH]1	-	-	25.8	-	-
COC(=O)CN1CCN(C(=O)c2csc3ccccc23)CC1	-	-	.	-	.
CCN(CC)C(=O)CN1C(=O)C2CCCCN2C(=O)c2ccccc21 (stereo not given)	-	-	.	-	.
O=C(NN=C/C=C/c1ccco1)c1cc(-c2ccc(Cl)cc2)n[nH]1	-	-	.	-	.
COc1cc(CNCc2cccs2)ccc1OCc1ccccc1	-	-	-	-	-
O=C(Nc1ccc(N2CCCC2)cc1)c1cc(Br)ccc1Cl	-	-	31.6	-	-
COc1ccc2nc(NC(=O)CN(c3ccc(C)cc3)S(=O)(=O)c3c(C)nn(C)c3C)sc2c1	-	-	27.8	-	-
CC1=C(O)C(=O)C(C2=C(O)C(=O)C(C)=C(O)C2=O)=C(O)C1=O	47.3	-	-	-	-
Cc1ccc(-c2noc(CCC(=O)NC3CCCC3)n2)cc1	-	-	-	-	-
C[C@@H]1CCCCCCCCC(=O)OCCN(C(=O)OC(C)(C)C)[C@H](C)CCCCCCCCC(=O)OCCN1C(=O)OC(C)(C)C	-	12.9	-	-	-
SMILES	PLCg1 inh	PLCb3 inh	ARFGAP1 inhibitor	sPLA2-III inh	ASAP1 GAP inh
COc1cc2oc(-c3ccc(O)cc3)cc(=O)c2c(OC)c1O	-	-	-	-	-
Cc1cc(C)cc(C(=O)NCC(=O)OCC(=O)N2c3ccccc3NC(=O)C2(C)C)c1	-	-	-	-	-
CC(=O)N1CCN(C(=O)CCn2nnc3ccccc32)CC1	-	-	.	-	.
Cc1ccc(C(=O)N(C)[C@H]2C[C@H]3c4[nH]c5c(-c6cccc(C)c6)cccc5c4CCN3C[C@H]2[C@H](C)O)cc1	-	-	.	-	.
CCCN(CCC)C(=S)NC(=O)c1ccc(Cl)cc1Cl	12.9	-	-	-	-
O=C(Cc1ccccc1)Nc1nc(=O)c2ccccc2s1	-	12.3	-	-	-
COc1cc2sc3cc(NCC[C@@H]4CCCN4C)ccc3c(=O)c2cc1OC	-	-	26.6	-	-
Cc1cccc(NC(=S)N=Nc2c(O)[nH]c3ccccc23)c1	10.9	-	-	20.2	-
CC1CCc2sc(C(=O)NCc3ccc(F)cc3)cc2C1 (stereo not given)	-	-	-	-	-
CC(C)c1ccc(OCCCN2CCC(C(O)(c3ccccc3)c3ccccc3)CC2)cc1	-	-	-	-	-
O=C(Nc1ccc2ccccc2c1)OC1CCS(=O)(=O)C1 (stereo not given)	-	-	-	-	-
OC(c1ccccc1)(c1ccccc1)C1CCN(CCCOc2ccc(F)cc2)CC1	11.1!	-	-	-	-
CC(=O)Nc1ccc(NC(=S)NC(=O)/C=C/c2ccc(Cl)cc2)cc1	-	-	-	-	-
NC(=O)[C@H]1CC2(CC(c3cccc(NC(=O)CC(c4ccccc4)c4ccccc4)c3)=NO2)CN1C(=O)C(c1ccccc1)c1ccccc1 (stereo not given in full)	12.9	-	-	-	-
O=C1CCCN2N=C(SCC(=O)Nc3nc4ccccc4s3)SC2=N1	10.1	-	-	-	-
O=C(Nc1ccc(CN2CCOCC2)cc1)c1ccc(-c2cccc([N+](=O)[O-])c2)o1	-	-	36.7	-	37.0
O=C(O)c1cccc(N2C(=O)/C(=C/c3ccc(SCc4ccc(Cl)cc4)o3)SC2=S)c1	32.4	-	-	-	-
CC1CN(C(=O)C2CCCC2)C(C)CN1C(=O)C1CCCC1 (stereo not given)	-	-	-	-	-
C[C@@H]1CCCCCCCCC(=O)OCCN1C(=O)OC(C)(C)C	-	-	-	-	-
CC1(C)CC(=O)N(CC(=O)N2CCN(Cc3ccc4c(c3)OCO4)CC2)c2ccccc2S1(=O)=O	-	-	.	-	.
Cc1ccc2c(c1)N(C(=O)CSc1nncn1C)C(C)(C)c1ssc(=S)c1-2	-	-	-	24.4	-
Cc1ccccc1-n1c(Cn2c(=O)sc3ccccc32)nnc1SCC(N)=O	-	-	-	-	-
C=CCn1c(-c2ccncc2)n[nH]c1=S	-	-	-	-	-
COC(=O)C(C(=O)OC)[C@@H]1C=C[C@H](C[N+](=O)[O-])N(C(C)=O)C1	11.8	-	-	-	-
CN=C(Nc1ccc(Cl)cc1)c1ccc(C(F)(F)F)cc1	14.8	-	-	-	-
SMILES	PLCg1 inh	PLCb3 inh	ARFGAP1 inhibitor	sPLA2-III inh	ASAP1 GAP inh
COc1ccc2c(c1)OC[C@H]1[C@H]2N2C(=O)c3ccccc3NC(=O)[C@@]2(C)[C@H]1c1ccccc1	-	-	-	38.6	-
O=C(CC(c1ccccc1)c1ccccc1)Nc1ccc(Cl)cn1	9.6	-	-	-	-
C[C@@H](OC(=O)N1CCCCC1)[C@H]1O[C@]2(C)CCCC[C@H]1O2	11.3	-	-	-	-
OC(CSc1c(Cl)cccc1Cl)CN1CCN(c2ccc(F)cc2)CC1 (stereo not given)	15.4	-	-	-	-
CCN(CC)CCCOC(=O)C(c1ccccc1)c1ccccc1	-	-	-	-	-
COc1cc(Br)c(/C=C/c2ccc3cccc(O)c3n2)cc1OC	-	-	-	-	-
